Screening results (PubChem)
M1 agonist: M1 muscarinic receptor agonists, primary screen, CHO-M1 cells, Fluo-4 calcium, agonist mode; Muscarinic acetylcholine receptor M1; B-score at 10 µM; 64,000 tested, 3% active; Fluo-4 calcium fluorescence; stronger effect = higher value;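 active = fluorescence rise, raw or as B-score row- and column-corrected plate score, outside the 99.7% band of its plate's samples, either direction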
M1 antagonist: antagonists of rat M1 muscarinic receptor | Muscarinic acetylcholine receptor M1 (Rattus norvegicus), P08482 | CHO-M1 cells, Fluo-4 calcium, ACh EC80 antagonist mode; stronger effect = lower value | B-score at 10 µM | 64,000 tested, 3.4% active | AID 628, 2007;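 active = calcium fluorescence response, raw or row-and-column corrected B-score, differing from the plate sample mean either way at a set confidence level, mostly lower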
Target sequence (P08482 whole entry, looked up): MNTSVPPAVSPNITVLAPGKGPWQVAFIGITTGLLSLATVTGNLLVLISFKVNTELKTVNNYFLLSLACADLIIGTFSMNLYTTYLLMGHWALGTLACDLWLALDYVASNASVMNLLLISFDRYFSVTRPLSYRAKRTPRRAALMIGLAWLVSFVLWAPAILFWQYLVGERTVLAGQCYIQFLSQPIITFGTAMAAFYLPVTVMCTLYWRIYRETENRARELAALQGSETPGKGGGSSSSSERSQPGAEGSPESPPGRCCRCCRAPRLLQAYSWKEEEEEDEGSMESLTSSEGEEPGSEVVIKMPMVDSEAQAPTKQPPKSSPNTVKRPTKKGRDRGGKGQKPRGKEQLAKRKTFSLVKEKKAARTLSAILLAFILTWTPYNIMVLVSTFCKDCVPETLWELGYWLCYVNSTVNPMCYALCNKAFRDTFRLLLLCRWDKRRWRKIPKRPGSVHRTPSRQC
S1P3 ag: human S1P3 receptor agonists, primary screen, cell-based, primary and confirmation, NFAT-BLA reporter; Sphingosine 1-phosphate receptor 3 (Homo sapiens), Q99500; S1P3 NFAT-BLA reporter cells, agonism, FRET ratio; relative to 1 µM S1P, basal subtracted; activation, % at 4.5 µM; 60,000 tested, 0.1% active; AID 373, 2006;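 active = activation above the screen-wide mean plus 3 SD, cut at about 4.5% in these data, passing the limit was not always enough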
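Benchmarks: high control 1 µM S1P / System: stable CHO line with human S1P3, Gα16, NFAT-BLA reporter / Dosing: single compound concentration, 4.5 µM final / Timing: 4 h compound at 37 °C, 2 h substrate at RT / Measured by: FRET β-lactamase substrate fluorescence, excitation 405 nm, 460/535 nm emission ratio, background-subtracted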
D1 allo mod: D1 CRE-luciferase signal change, two-sided – cell-based, HEK293 D1, dopamine EC30, D1 allosteric modulator project, primary screen; D(1A) dopamine receptor (Homo sapiens), P21728; dopamine EC30 potentiation; actives deviate in either direction; B-score at 10 µM; 58,000 tested, 5.9% active;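 active = luminescence count or its row- and column-corrected plate score outside the 99.7% band of the plate's sample wells, on either side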
S1P1 ag-PAM: S1P1 agonists and agonism potentiators, primary screen, cell-based, primary and confirmation screens, CRE-bla reporter. Sphingosine 1-phosphate receptor 1 (Homo sapiens), P21453. S1P1 CRE-bla cells, forskolin, beta-lactamase FRET, potentiator mode; S1P1 agonist co-added at EC20, 2 nM; 100% = saturating reference agonist, 0% = basal. activation, % at 9.5 µM. 56,000 tested, 0.57% active;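 active = activation above a cutoff set at the mean activation of all tested compounds plus 3 SD, cut at about 54% in these data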;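 also: forskolin at 4 µM as EC80 and the EC20 agonist is SEW2871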
M1 agonist conf: rat M1 muscarinic receptor agonists, confirmation, CHO-M1 cells, Fluo-4 calcium, duplicate retest. shares compounds with M1 agonist. fluorescence change (max-min) at 10 µM. 1,700 tested, 19% active. Fluo-4 calcium fluorescence, agonist mode; actives lie on both sides;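 active = fluorescence change differs from the solvent-only DMSO control mean at a set confidence level in both duplicate runs; inconclusive = differs from solvent-only control mean in just one of two runs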;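 also: an EC20 dose of acetylcholine follows compound addition during the same imaging run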
M4 agonist ctr: agonist activity at rat M4 receptor, confirmation, counter-screen for M1 allosteric modulator project, cell-based, agonist mode. CHO M4/Gqi5 cells, Fluo-4 calcium fluorescence; actives lie on both sides. fluorescence change (max-min) at 10 µM. AID 1741, 2009. shares compounds with M1 agonist. 1,700 tested, 9% active;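 active = fluorescence change differing from the plate's solvent-only control wells at 99.7% confidence in both duplicates, whether higher or lower; inconclusive = differs from solvent controls in only one of two duplicates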
Numbers stand for hits; n = inactive; u = inconclusive; x = no result shown. This is a sample that favours compounds with a hit; in the whole collection about 11% have one here.

SMILES | M1 agonist | M1 antagonist | S1P3 ag | D1 allo mod | S1P1 ag-PAM | M1 agonist conf | M4 agonist ctr
Nc1cccc(C(=O)O)c1 | n | n | n | n | n | x | x
CC(C)OCCCn1c(=NC(=O)c2ccncc2)c(C#N)cc2c(=O)n3ccccc3nc21 | 25 | n | n | n | n | 219 | u
O=C(NCc1ccco1)c1cccn2c(=O)c3sccc3nc12 | 2.9 | -3.2 | x | 5 | x | n | n
C1CCN(c2nc(N3CCCC3)nc(N3CCNCC3)n2)C1 | n | n | n | n | n | x | x
Cc1cc(C)n(-c2nc(NCC3CCCO3)c3c4c(sc3n2)COC(C)(C)C4)n1 (stereo not given) | 3.43 | n | n | n | n | n | n
CC1(C)CC(=O)c2cc(OCC(=O)NCCCN3CCN(c4ccc(F)cc4)CC3)ccc2O1 | 13.2 | n | n | -4.22 | n | n | n
CC1Cc2ccccc2N1C(=O)CN1C(=O)NC(C)(c2ccc3c(c2)OCCO3)C1=O (stereo not given) | 5.6 | n | n | n | n | n | n
Cc1ccc(C)c(CSc2nnc(-c3ccccn3)n2N)c1 | n | n | n | n | n | x | x
CN(C)c1ccc(NC(=O)c2sc(SCC(=O)Nc3nccs3)nc2N)cc1 | 7.09 | n | n | x | n | n | u
COc1ccc2nc3c(cc2c1)c(NC(=O)C1CCCO1)nn3CC(C)C (stereo not given) | 4.3 | n | n | n | n | n | n
CC(C)CCNc1nc2c(c(=O)n(Cc3cccc(F)c3)c(=O)n2C)n1C | n | n | n | n | n | x | x
CCOC(=O)C(NC(=O)c1ccccc1)=C1CCCCC1 | n | n | n | n | n | x | x
CCn1c(N2CCC(C)CC2)nc2c1c(=O)n(C)c(=O)n2C | n | n | n | n | n | x | x
CC1CN(c2nc3ccccc3nc2C(C#N)C(=O)OC2CCCCC2)CC(C)O1 (stereo not given) | 38 | n | n | n | n | u | n
CC(C)C(CO)NC(=O)CC(=O)NC(CO)C(C)C (stereo not given) | n | n | n | n | n | x | x
O=C(OCC(=O)N1CCN(C(=O)c2ccco2)CC1)c1cc(-c2ccc(F)cc2)nc2ccccc12 | 11 | n | n | x | n | 82 | n
Cn1c(C(=O)O)c(CC(=O)NCc2cccnc2)c2ccccc21 | n | n | n | n | n | x | x
COc1ccc(-c2noc(Cc3cccs3)n2)cc1 | 5.26 | n | n | n | n | n | u
CCCCCNC(=O)C(C#N)c1nc2ccccc2nc1N1CCCC1 (stereo not given) | 282 | -2.4 | n | n | n | 1609 | 1437
COc1cc2c(cc1NC(=O)CC1SC(N3CCCC3)=NC1=O)oc1ccccc12 (stereo not given) | n | n | n | n | n | x | x
COc1ccc(CN(Cc2ccccn2)C(=O)CN2C(=O)C(C)Oc3ccccc32)cc1 (stereo not given) | 15 | n | n | n | n | n | n
O=C(CN1CCC(n2nnc3cc(F)ccc32)CC1)N1CCc2ccccc2C1 | n | n | n | x | n | x | x
CCOC(=O)c1sc2nc(N3CCOCC3)c3c(c2c1N)CCC3 | 2.02 | n | n | n | n | u | n
Cc1nnc(C)n1/N=C/c1cc(Br)ccc1O | 8.2 | n | n | n | n | n | n
COCCN(CC(=O)Nc1ccccc1)S(=O)(=O)c1ccc(S(=O)(=O)N2CCCC2)cc1 | n | n | n | n | n | x | x
SMILES | M1 agonist | M1 antagonist | S1P3 ag | D1 allo mod | S1P1 ag-PAM | M1 agonist conf | M4 agonist ctr
CCOC(=O)c1[nH]c2cc(OC)c(OC)cc2c1NC(=O)c1ccc2c(c1)OCO2 | n | n | x | x | x | x | x
Cc1ccc(-c2csc(NC(=O)c3cccc(S(=O)(=O)N4CCN(C)CC4)c3)n2)cc1 | n | n | x | n | x | x | x
Cc1ccc(NC(=O)Cc2nn(C)c(=O)c3ccccc23)cc1F | 5.5 | n | x | x | x | n | u
CCc1nc(NCc2ccccn2)c2oc3ccccc3c2n1 | 4.2 | n | x | x | x | -24 | u
CC(=O)NC(CC(C)C)C(=O)NC(=O)NCc1ccccc1 (stereo not given) | n | n | n | n | n | x | x
Cc1ccc(-c2noc(CCC(=O)NCCCN3CCN(c4cccc(Cl)c4)CC3)n2)cc1 | 4.38 | -3.74 | n | -3.93 | n | u | n
Cc1ccc2[nH]c(=O)c(CN(Cc3ccccc3Cl)C(=O)N3CCOCC3)cc2c1 | 2.24 | n | n | n | n | -29 | -81.6
CCOC(=O)Cn1c2ccc(OC)cc2c2nc3ccccc3nc21 | 19 | n | n | n | n | n | n
O=C(C1CCCN(S(=O)(=O)c2cccc3nsnc23)C1)N1CCN(c2ccccn2)CC1 (stereo not given) | 3.15 | n | n | n | n | n | n
COc1nc(Nc2cccc(C(F)(F)F)c2)nc(OC)n1 | n | n | x | n | x | x | x
O=C(CN1C(=O)CCSc2ccccc21)Nc1ccccc1 | n | n | n | n | n | x | x
CCCC1=C(C(=O)OCC)C(c2ccccc2OC)NC(=O)N1 (stereo not given) | n | n | n | n | n | x | x
CCCCc1nc(N2CCOCC2)c(C#N)c2c1COC(C)(C)C2 | 4.49 | n | n | x | n | u | n
Cc1cc(C)cc(OCC(=O)Nc2cccc(-c3nc4ncccc4o3)c2)c1 | 6.8 | n | n | n | n | n | n
COc1ccc(NC(=O)c2[nH]c(C)c(C(C)=O)c2C)cc1Cl | 5.5 | -3.05 | x | x | x | n | n
CC1CN(c2nc3ccccc3nc2C(C#N)C(=O)NC2CCCCC2)CC(C)O1 (stereo not given) | 41 | n | n | n | n | -31 | n
Cn1ccnc1Sc1nc2ccccc2nc1NS(=O)(=O)c1ccccc1 | n | n | n | n | n | x | x
Cc1cc(C)n2nc(C(=O)Nc3cccnc3)nc2n1 | n | n | n | x | x | x | x
CCOC(=O)c1ccc(NC(=O)c2ccc(C)c(S(=O)(=O)N3CCOCC3)c2)cc1 | 16 | -3.1 | x | -6.6 | x | n | n
CC(C)Nc1nc2n(c(=O)n1)CCN2C(C)C | n | n | n | n | x | x | x
CS(=O)(=O)c1ccc2nc(NC(=O)CC3CCCC3)sc2c1 | n | n | n | n | n | x | x
Cc1c(C)c2cc(Cl)c(OCc3nn[nH]n3)cc2oc1=O | n | n | n | n | n | x | x
